Test results taken from ChEMBL document CHEMBL4368903, “Identification of GSK3186899/DDD853651 as a Preclinical Development Candidate for the Treatment of Visceral Leishmaniasis” (J Med Chem, 2019).
Converted amounts (≈) assume the structure as drawn. The source made the active and inactive calls. The rule behind the calls is not given here.

What was measured:
Leishmania donovani [1] = test: Antileishmanial activity against Leishmania donovani […] in human THP1 cells by intramacrophage assay; type: functional, organism-based; settings: Leishmania donovani, THP-1
[2] = Intrinsic clearance in CD1 mouse liver microsomes at 0.5 uM after 3 to 30 mins in presence of NADPH by UPLC-MS/MS analysis; type: ADME, Microsome
Outline: (§1)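 0.5 μM compound with female CD1 mouse or human liver microsomes, started with excess NADPH in 50 mM potassium phosphate pH 7.4. Aliquots at 0, 3, 6, 9, 15 and 30 min quenched in acetonitrile with internal standard. UPLC-MS/MS; rate constant from exponential decay of compound/IS ratio. Verapamil as positive control.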

[3] = Kinetic aqueous solubility of the compound in phosphate buffer at pH 7.4 by CLND assay; type: physicochemical; settings: phosphate buffer, read-out: Kinetic_solubility
Outline: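 From 10 mM DMSO stock diluted 1:20 into pH 7.4 PBS, equilibrated 1 h at RT, filtered. Filtrate quantified by calibrated flow-injection CLND. Dynamic range 1–500 μM.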

[4] = Solubility of compound in fasted simulated intestinal fluid at 1 mg after 4 hrs by HPLC-UV analysis; type: physicochemical; settings: fasted simulated intestinal fluid
Outline: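 1 mg solid shaken in 1 mL FaSSIF (3 mM sodium taurocholate, 0.75 mM lecithin, phosphate buffer pH 6.5) at 900 rpm for 4 h at room temperature, then filtered. Supernatant quantified by HPLC-UV against single-point DMSO calibration. Range 1–1000 μg/mL.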

[5] = Dissociation constant, pKa of the compound by UV-spectroscopy; type: physicochemical
Outline: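 Sirius T3 acid–base titration with UV read-out: 5 μL of 10 mM sample, absorbance over 54 pH values in about 5 min. Methanol cosolvent with Yasuda–Shedlovsky extrapolation used when precipitation occurred.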

Leishmania donovani [6] = test: Antileishmanial activity against Leishmania donovani LV9 amastigotes infected in BALB/c mouse assessed as suppression of parasite load within liver at 25 mg/kg, po administered bid for 10 days relative to control; type: functional
Outline: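 Female BALB/c mice, 5 per group, infected i.v. with about 2×10^7 L. donovani LV9 amastigotes harvested from infected hamster spleen. Oral dosing starts day 7 post-infection, in 0.5% HPMC/0.4% Tween 80/0.5% benzyl alcohol, or 10% DMSO/60% PEG400/30% water for the 5-day 50 mg/kg regimen. Dosing solutions made fresh daily. Killed day 14 (5-day) or 19 (10-day). Liver smears give LDU (amastigotes/500 nucleated cells × organ weight). Mean LDU compared with vehicle control gives % suppression.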

Cytochrome P450 3A4 = Cytochrome P450 3A4 (Homo sapiens, UniProt P08684); test: Inhibition of CYP3A4 in human liver microsomes using midazolam as substrate preincubated for 20 mins followed by substrate addition and measured after 5 mins by LC-MS/MS analysis; type: ADME
Cytochrome P450 3A4, sequence (P08684 whole entry): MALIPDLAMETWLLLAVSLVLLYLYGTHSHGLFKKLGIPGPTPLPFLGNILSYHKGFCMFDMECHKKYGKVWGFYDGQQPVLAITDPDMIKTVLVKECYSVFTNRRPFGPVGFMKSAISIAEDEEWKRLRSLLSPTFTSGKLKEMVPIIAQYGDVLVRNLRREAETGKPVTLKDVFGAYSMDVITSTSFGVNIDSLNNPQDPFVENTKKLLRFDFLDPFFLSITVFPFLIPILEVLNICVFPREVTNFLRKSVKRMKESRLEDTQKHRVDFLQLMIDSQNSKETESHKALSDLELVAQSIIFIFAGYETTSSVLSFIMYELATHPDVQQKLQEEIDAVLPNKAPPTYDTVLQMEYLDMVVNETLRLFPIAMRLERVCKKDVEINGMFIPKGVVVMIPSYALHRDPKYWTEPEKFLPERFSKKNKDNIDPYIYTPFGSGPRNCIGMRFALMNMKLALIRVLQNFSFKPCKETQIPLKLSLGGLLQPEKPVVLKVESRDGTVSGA
Outline: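 Pooled human liver microsomes (final 0.1 mg/mL) with midazolam marker substrate, monitoring CYP3A4-specific metabolite. Test compound at eight concentrations, 0.1–100 μM, final organic ≤0.5%. Preincubated at 37 °C for 20 min, then substrate or cofactor added and incubated 5 min at 37 °C. Stopped with ice-cold acetonitrile; LC-MS/MS read-out gives pIC50.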

[7] = Mutagenicity in Salmonella typhimurium at 1500 ug/plate by Ames test; type: toxicity; settings: salmonella enterica subsp. enterica serovar typhimurium
Lymphoma cell line [8] = test: Clastogenicity in mouse Lymphoma cells at 5 ug/ml; type: toxicity, cell-based
[9] = biological target: Voltage-gated inwardly rectifying potassium channel KCNH2 (Homo sapiens, UniProt Q12809); test: Inhibition of human ERG by patch clamp assay
Voltage-gated inwardly rectifying potassium channel KCNH2, sequence (Q12809 whole entry): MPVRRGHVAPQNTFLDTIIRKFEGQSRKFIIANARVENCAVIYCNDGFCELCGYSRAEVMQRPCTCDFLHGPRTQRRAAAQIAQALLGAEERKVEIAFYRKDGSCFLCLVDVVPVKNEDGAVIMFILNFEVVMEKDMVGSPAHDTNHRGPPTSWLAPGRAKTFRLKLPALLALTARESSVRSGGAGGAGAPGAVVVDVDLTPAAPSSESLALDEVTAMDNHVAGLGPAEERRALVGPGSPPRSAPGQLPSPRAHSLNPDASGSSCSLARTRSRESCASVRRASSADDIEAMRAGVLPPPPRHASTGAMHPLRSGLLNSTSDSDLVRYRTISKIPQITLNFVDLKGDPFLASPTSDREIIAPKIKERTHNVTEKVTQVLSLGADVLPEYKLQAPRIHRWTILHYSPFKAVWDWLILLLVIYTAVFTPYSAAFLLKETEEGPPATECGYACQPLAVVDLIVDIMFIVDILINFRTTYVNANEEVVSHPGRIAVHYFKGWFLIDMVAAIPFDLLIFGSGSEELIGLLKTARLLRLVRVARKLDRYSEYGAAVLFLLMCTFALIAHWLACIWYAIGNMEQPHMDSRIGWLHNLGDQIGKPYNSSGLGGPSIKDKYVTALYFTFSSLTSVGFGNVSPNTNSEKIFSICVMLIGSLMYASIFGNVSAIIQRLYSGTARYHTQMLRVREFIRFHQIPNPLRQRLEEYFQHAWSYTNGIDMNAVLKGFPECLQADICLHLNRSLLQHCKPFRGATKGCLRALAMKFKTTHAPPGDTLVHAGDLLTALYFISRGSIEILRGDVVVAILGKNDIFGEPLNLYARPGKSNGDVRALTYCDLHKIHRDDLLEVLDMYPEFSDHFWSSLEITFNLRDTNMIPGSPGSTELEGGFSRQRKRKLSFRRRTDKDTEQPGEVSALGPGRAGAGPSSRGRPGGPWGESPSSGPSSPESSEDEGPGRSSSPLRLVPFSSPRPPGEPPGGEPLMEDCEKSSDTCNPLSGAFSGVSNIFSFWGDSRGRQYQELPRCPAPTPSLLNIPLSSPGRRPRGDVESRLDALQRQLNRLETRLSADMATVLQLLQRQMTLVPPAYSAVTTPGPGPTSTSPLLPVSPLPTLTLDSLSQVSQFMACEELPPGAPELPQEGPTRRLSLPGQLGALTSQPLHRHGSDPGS

[10] = Toxicity in Crl:WI(Han) rat at 100 to 1000 mg/kg/day, po via gavage for 7 days; type: organism-based; settings: in vivo, 168 h
Outline: (§2)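 Male Crl:WI(Han) rats received compound by oral gavage in a 7-day repeat-dose study at 100, 300 and 1000 mg/kg/day. Endpoints were in-life clinical signs (food consumption, body weight, piloerection), macroscopic observations, histopathology, clinical pathology and liver gene expression profiling.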

[11] = Toxicity in Crl:WI(Han) rat assessed as reduction in food consumption at 1000 mg/kg/day, po via gavage for 7 days; type: organism-based; settings: in vivo, 168 h; outline: as §2
[12] = Toxicity in Crl:WI(Han) rat assessed as piloerection at 1000 mg/kg/day, po via gavage for 7 days; type: organism-based; settings: in vivo, 168 h; outline: as §2
[13] = Toxicity in Crl:WI(Han) rat assessed as irregular breathing at 1000 mg/kg/day, po via gavage for 7 days; type: organism-based; settings: in vivo, 168 h
Outline: (§3)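 Male Crl:WI(Han) rats given oral gavage daily for 7 days at 100, 300 and 1000 mg/kg/day. Clinical signs, macroscopic findings, clinical pathology versus controls, and a liver gene expression panel for hepatic toxicity mechanisms.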

[14] = Toxicity in Crl:WI(Han) rat assessed as multiple organ changes at 1000 mg/kg/day, po via gavage for 7 days by histological analysis; type: organism-based; settings: in vivo, 168 h; outline: as §2
[15] = Toxicity in Crl:WI(Han) rat assessed as pancreas vacuolation at 300 mg/kg/day, po via gavage for 7 days by histological analysis; type: organism-based; settings: in vivo, 168 h; outline: as §2
[16] = Toxicity in Crl:WI(Han) rat assessed as kidney vacuolation at 300 mg/kg/day, po via gavage for 7 days by histological analysis; type: organism-based; settings: in vivo, 168 h; outline: as §2
[17] = Toxicity in rabbit cardiac ventricular wedge assessed as QT shortening at 10 uM relative to control; type: tissue-based, Oryctolagus cuniculus, Cardiac ventricle
[18] = Cardiotoxicity in Crl:WI(Han) rat up to 600 mg/kg, po via gavage; type: toxicity, organism-based; settings: in vivo
[19] = Therapeutic index, ratio of fCmax in conscious unrestrained telemetered Crl:WI(Han) rat at 300 mg/kg/day, po via gavage for 7 days measured on day 1 to fCmax in Leishmania donovani LV9 amastigotes infected BALB/c mouse at 25 mg/kg, po administered bid for 10 days measured on day 1; type: organism-based; settings: in vivo, read-out: TI
Outline: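 Index = free Cmax on day 1 of the rat cardiovascular study / free Cmax on day 1 of the mouse efficacy model. Rat arm: conscious, unrestrained, telemetered male CRL:WI(Han) rats given a single oral dose (up to 1000 mg/kg). Mouse arm: female BALB/c infected i.v. with L. donovani LV9 amastigotes, dosed orally twice daily from day 7 post-infection in 0.5% HPMC, 0.4% Tween 80, 0.5% benzyl alcohol.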

[20] = biological target: Cyclin-dependent kinase 2 (Homo sapiens) (UniProt P24941); test: Inhibition of human CDK2 by kinobeads-based assay
[21] = Toxicity in Crl:WI(Han) rat assessed as drug tolerability dose at 100 to 1000 mg/kg/day, po via gavage for 7 days; type: organism-based; settings: in vivo, read-out: Activity
Outline: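 Male Crl:WI(Han) rats dosed by oral gavage once daily in a 7-day repeat-dose study at 100, 300 and 1000 mg/kg/day. Tolerated doses judged from in-life and clinical signs, macroscopic observations, histopathology, clinical pathology and liver gene expression profiling versus controls.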

[22] = Ratio of AUC (0 to 24 hrs) in conscious unrestrained telemetered Crl:WI(Han) rat at 300 mg/kg/day, po via gavage for 7 days measured on day 7 to AUC (0 to 24 hrs) in Leishmania donovani LV9 amastigotes infected BALB/c mouse at 25 mg/kg, po administered bid for 10 days measured on day 10; type: ADME, organism-based; settings: in vivo, read-out: TI
Outline: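 Index = AUC0–24 on day 7 of the rat study / AUC0–24 on day 10 of the mouse efficacy model. Rat arm: male Crl:WI(Han) rats, oral gavage once daily for 7 days at 100, 300 or 1000 mg/kg/day. Mouse arm: female BALB/c infected i.v. with ~2×10^7 L. donovani LV9 amastigotes, dosed orally twice daily for 10 days from day 7 post-infection in 0.5% HPMC, 0.4% Tween 80, 0.5% benzyl alcohol.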

[23] = Toxicity in Crl:WI(Han) rat assessed as stomach distension at 100 to 1000 mg/kg/day, po via gavage for 7 days; type: organism-based; settings: in vivo, 168 h; outline: as §2
CYP1A1 = test: (§4) Toxicity in Crl:WI(Han) rat assessed as increase in CYP1A1 gene expression in liver at 100 to 1000 mg/kg/day, po via gavage for 7 days; type: organism-based; settings: Crl:WI(Han), liver, read-out: FC; outline: as §3
[24] = Toxicity in Crl:WI(Han) rat assessed as effect on liver gene expression in liver at 100 to 1000 mg/kg/day, po via gavage for 7 days; type: organism-based; settings: in vivo, 168 h; outline: as §3
[25] = Intrinsic clearance in human liver microsomes at 0.5 uM after 3 to 30 mins in presence of NADPH by UPLC-MS/MS analysis; type: ADME, Microsome; outline: as §1
Lymphoma cell line [26] = test: Clastogenicity in mouse Lymphoma cells at 120 ug/ml; type: toxicity, cell-based
[27] = Toxicity in Crl:WI(Han) rat assessed as increase in ALP at 1000 mg/kg/day, po via gavage for 7 days; type: organism-based; settings: in vivo, 168 h; outline: as §3
[28] = Toxicity in Crl:WI(Han) rat assessed as decrease in calcium levels at 1000 mg/kg/day, po via gavage for 7 days; type: organism-based; settings: in vivo, 168 h
[29] = Toxicity in Crl:WI(Han) rat assessed as increase in plasma glucose levels at 1000 mg/kg/day, po via gavage for 7 days; type: organism-based; settings: in vivo, 168 h; outline: as §3
[30] = Toxicity in Crl:WI(Han) rat assessed as decrease in RBC levels at 300 to 1000 mg/kg/day, po via gavage for 7 days; type: organism-based; settings: in vivo, 168 h
[31] = Toxicity in Crl:WI(Han) rat assessed as decrease in HCT levels at 300 to 1000 mg/kg/day, po via gavage for 7 days; type: organism-based; settings: in vivo, 168 h
[32] = Toxicity in Crl:WI(Han) rat assessed as decrease in hemoglobin levels at 300 to 1000 mg/kg/day, po via gavage for 7 days; type: organism-based; settings: in vivo, 168 h
[33] = Toxicity in Crl:WI(Han) rat assessed as decrease in albumin levels at 300 mg/kg/day, po via gavage for 7 days; type: organism-based; settings: in vivo, 168 h
[34] = Toxicity in Crl:WI(Han) rat assessed as increase in triglycerides levels at 300 mg/kg/day, po via gavage for 7 days; type: organism-based; settings: in vivo, 168 h; outline: as §3
[35] = Toxicity in rabbit cardiac ventricular wedge assessed as QT shortening at 30 uM relative to control; type: tissue-based, Oryctolagus cuniculus, Cardiac ventricle
[36] = Cardiotoxicity in Crl:WI(Han) rat up to 1000 mg/kg, po via gavage; type: toxicity, organism-based; settings: in vivo
Outline: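 Conscious unrestrained telemetered male CRL:WI(Han) rats given a single oral dose of vehicle or test article up to 1000 mg/kg. Cardiovascular and electrocardiographic parameters monitored.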

[37] = Toxicity in Crl:WI(Han) rat assessed as effect on life and clinical signs at 100 to 1000 mg/kg/day, po via gavage for 7 days; type: organism-based; settings: in vivo, 168 h; outline: as §3
[38] = Toxicity in Crl:WI(Han) rat assessed as effect on macro observations parameters at 100 to 1000 mg/kg/day, po via gavage for 7 days; type: organism-based; settings: in vivo, 168 h; outline: as §3
[39] = Toxicity in Crl:WI(Han) rat assessed as decrease in total protein levels at 300 mg/kg/day, po via gavage for 7 days; type: organism-based; settings: in vivo, 168 h
[40] = as §4; type: organism-based; settings: in vivo, 168 h; outline: as §3

SMILES: COc1ccccc1-c1n[nH]c2nc(N[C@H]3CC[C@H](NS(=O)(=O)CCC(F)(F)F)CC3)nc(OC)c12
- EC50 (Leishmania donovani [1]): 0.398 µM
- CLH [2]: 1.1 mL/min/g
- solubility kinetic [3]: 68 µM (≈ 35.9 µg/mL)
- solubility at 4 h [4]: 25 to 130 µg/mL (≈ 47.3 to 246 µM)
- pKa [5]: 4.1
- Activity (Leishmania donovani [6]): >95%
- IC50 (Cytochrome P450 3A4): 6.31 µM
- Activity [7]: Non-Toxic
- Activity (Lymphoma cell line [8]): Non-Toxic
- IC50 [9]: 17.5 µM
- Activity [10]: Toxic
- Activity [11]: Toxic
- Activity [12]: Toxic
- Activity [13]: Toxic
- Activity [14]: Toxic
- Activity [15]: Toxic
- Activity [16]: Toxic
- Activity [17]: 11.3%
- Activity [18]: Non-Toxic
- selectivity ratio [19]: 12
- inhibition [20]: Active
- MTD at 168 h [21]: 100 to 300 mg/kg
- selectivity ratio [22]: 19
- Activity [23]: Toxic
- fold induction at 168 h (CYP1A1): 43
- Activity [24]: Non-Toxic

SMILES: C[C@H]1CN(c2n[nH]c3nc(N[C@H]4CC[C@H](NS(=O)(=O)CCC(F)(F)F)CC4)ncc23)CCO1 [GSK-3186899]
- EC50 (Leishmania donovani [1]): 1.26 µM
- CLH [2]: < 0.5 mL/min/g
- CLH [25]: 0.7 mL/min/g
- solubility kinetic [3]: 99 µM (≈ 48.7 µg/mL)
- solubility at 4 h [4]: 17 to 64 µg/mL (≈ 34.6 to 130 µM)
- Activity (Leishmania donovani [6]): >95%
- IC50 (Cytochrome P450 3A4): > 39.8 µM
- Activity [7]: Non-Toxic
- Activity (Lymphoma cell line [26]): Non-Toxic
- IC50 [9]: > 30 µM
- Activity [27]: Toxic
- Activity [28]: Toxic
- Activity [29]: Toxic
- Activity [30]: Toxic
- Activity [31]: Toxic
- Activity [32]: Toxic
- Activity [33]: Toxic
- Activity [34]: Toxic
- Activity [35]: 8.9%
- Activity [36]: Non-Toxic
- selectivity ratio [19]: 3
- inhibition [20]: inactive
- MTD at 168 h [21]: 100 to 1000 mg/kg
- selectivity ratio [22]: 13
- Activity [37]: Non-Toxic
- Activity [38]: Non-Toxic
- Activity [39]: Toxic
- Activity [40]: Non-Toxic
- Activity [24]: Non-Toxic
